{
  "source": "ChEMBL document CHEMBL4354861",
  "about": "“Re-Evaluating the Mechanism of Action of α,β-Unsaturated Carbonyl DUB Inhibitors b-AP15 and VLX1570: A Paradigmatic Example of Unspecific Protein Cross-linking with Michael Acceptor Motif-Containing Drugs” (J Med Chem, 2020)",
  "key": {"Anamorsin (Homo sapiens) [1]": {"target": "Anamorsin (Homo sapiens) (UniProt Q6FI81)", "sequence (Q6FI81 whole entry, the tested form may be a part)": "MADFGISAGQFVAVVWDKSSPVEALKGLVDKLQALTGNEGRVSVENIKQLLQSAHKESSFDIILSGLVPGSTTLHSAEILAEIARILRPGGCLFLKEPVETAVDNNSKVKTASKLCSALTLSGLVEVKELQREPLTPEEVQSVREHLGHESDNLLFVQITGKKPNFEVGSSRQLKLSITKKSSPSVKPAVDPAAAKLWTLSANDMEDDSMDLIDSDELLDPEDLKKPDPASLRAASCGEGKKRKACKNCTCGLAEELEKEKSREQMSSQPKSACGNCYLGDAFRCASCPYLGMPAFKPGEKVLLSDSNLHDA", "experiment": "Inhibition of recombinant purified CIAPIN1 (unknown origin) assessed as accumulation of protein aggregates at 0.1 to 1.6 uM incubated for 1 to 6 hrs by size exclusion chromatography"}, "Anamorsin (Homo sapiens) [2]": {"target": "Anamorsin (Homo sapiens) (UniProt Q6FI81)", "experiment": "Covalent binding affinity to CIAPIN1 in human U2OS cells at 20 uM using probe-1 by ABPP analysis", "assay_type": "cell-based", "outline": "(§1)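 U2OS cells pre-incubated 30 min with competitor (0, 5 or 20 µM), then 5 µM probe 1 for 1 h, in triplicate. Lysates in Triton/SDS buffer mixed with heavy R10K8-labelled probe-treated spike, CuAAC-tagged, NeutrAvidin-enriched, reduced, alkylated, trypsin-digested overnight at 37 °C, LC-MS/MS. Log2(L/H) ratios median-normalised and expressed relative to the no-inhibitor condition.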"}, "Anamorsin (Homo sapiens) [3]": {"target": "Anamorsin (Homo sapiens) (UniProt Q6FI81)", "experiment": "Inhibition of recombinant purified CIAPIN1 (unknown origin) assessed as covalent modification of cysteine residues incubated for 30 mins LC-MS/MS analysis"}, "HeLa [4]": {"test_system": "HeLa", "experiment": "Inhibition of deubiquitinase in human HeLa cell extracts assessed as inhibition of HA-Ub-C2Br probe labeling at 1 to 100 uM incubated for 30 mins by immunoblot analysis", "assay_type": "cell-free"}, "[5]": {"target": "T1, Ubiquitin carboxyl-terminal hydrolase 28 (Homo sapiens) (UniProt Q96RU2)", "T1 sequence (whole entry)": "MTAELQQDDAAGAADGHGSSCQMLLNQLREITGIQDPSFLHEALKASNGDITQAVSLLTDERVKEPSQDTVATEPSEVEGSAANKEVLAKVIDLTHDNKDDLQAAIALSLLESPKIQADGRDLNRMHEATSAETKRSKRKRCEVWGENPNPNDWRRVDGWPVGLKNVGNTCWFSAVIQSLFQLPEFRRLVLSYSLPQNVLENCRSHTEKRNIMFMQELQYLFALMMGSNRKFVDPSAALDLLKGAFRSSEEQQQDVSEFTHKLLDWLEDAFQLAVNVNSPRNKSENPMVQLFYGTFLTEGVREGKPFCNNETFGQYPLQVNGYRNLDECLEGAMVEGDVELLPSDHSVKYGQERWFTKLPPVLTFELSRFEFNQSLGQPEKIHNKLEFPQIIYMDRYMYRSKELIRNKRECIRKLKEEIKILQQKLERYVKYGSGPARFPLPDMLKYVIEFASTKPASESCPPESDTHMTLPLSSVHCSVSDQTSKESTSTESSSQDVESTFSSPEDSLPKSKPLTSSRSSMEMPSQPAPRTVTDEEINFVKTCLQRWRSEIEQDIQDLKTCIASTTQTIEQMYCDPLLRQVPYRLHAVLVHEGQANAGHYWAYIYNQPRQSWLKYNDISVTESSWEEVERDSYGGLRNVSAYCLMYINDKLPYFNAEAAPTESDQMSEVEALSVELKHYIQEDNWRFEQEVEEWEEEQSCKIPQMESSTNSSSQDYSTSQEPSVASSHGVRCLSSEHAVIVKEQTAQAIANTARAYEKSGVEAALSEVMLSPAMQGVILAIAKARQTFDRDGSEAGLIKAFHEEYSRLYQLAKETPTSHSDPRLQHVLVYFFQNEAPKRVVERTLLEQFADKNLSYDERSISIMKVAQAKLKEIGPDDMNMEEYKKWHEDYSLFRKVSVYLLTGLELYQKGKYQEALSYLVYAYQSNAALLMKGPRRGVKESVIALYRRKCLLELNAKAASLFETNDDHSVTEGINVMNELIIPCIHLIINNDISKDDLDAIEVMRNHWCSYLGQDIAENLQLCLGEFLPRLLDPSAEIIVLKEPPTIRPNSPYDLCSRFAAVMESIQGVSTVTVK", "experiment": "Covalent binding affinity to USP28 in human U2OS cells at 20 uM using probe-1 by ABPP analysis", "assay_type": "cell-based", "outline": "as §1"}, "KMS-11 [6]": {"test_system": "KMS-11", "experiment": "Cytotoxicity in human KMS11 cells assessed as reduction in cell viability incubated for 72 hrs Cell-titer Glo reagent based assay", "assay_type": "functional", "settings": "KMS-11, 72 h", "outline": "(§2)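 KMS11 (RPMI, seeded 25,000/well) or U2OS (DMEM, 10,000/well, adhered overnight) given varying concentrations, 72 h, biological triplicates, DMSO and bortezomib controls. CellTiter Glo luminescence; EC50 by dose-response fit.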"}, "Anamorsin (Homo sapiens) [7]": {"target": "Anamorsin (Homo sapiens) (UniProt Q6FI81)", "experiment": "Inhibition of recombinant purified CIAPIN1 (unknown origin) assessed as covalent adduct formation at 10 molar equivalents incubated for 2 hrs by electrospray MS analysis", "outline": "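His-tagged full-length human CIAPIN1 (AA1-312, C-terminal 7x His/TEV, 27 µM) incubated with 10 molar equivalents of compound (270 µM) in PBS for 2 h at room temperature, then analysed intact by ES-MS.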"}, "[8]": {"target": "T2, Ubiquitin carboxyl-terminal hydrolase isozyme L5 (Homo sapiens) (UniProt Q9Y5K5)", "T2 sequence (whole entry)": "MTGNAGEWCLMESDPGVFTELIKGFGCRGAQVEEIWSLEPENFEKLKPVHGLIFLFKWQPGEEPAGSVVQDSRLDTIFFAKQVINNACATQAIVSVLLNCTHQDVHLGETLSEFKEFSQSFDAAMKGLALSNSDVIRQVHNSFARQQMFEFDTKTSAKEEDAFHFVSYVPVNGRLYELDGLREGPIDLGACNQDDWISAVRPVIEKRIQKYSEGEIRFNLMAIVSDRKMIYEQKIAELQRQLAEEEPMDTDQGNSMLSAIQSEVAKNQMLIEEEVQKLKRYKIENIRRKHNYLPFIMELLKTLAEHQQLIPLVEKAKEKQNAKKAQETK", "experiment": "Covalent binding affinity to UCH-37 in human U2OS cells at 20 uM using probe-1 by ABPP analysis", "assay_type": "cell-based", "outline": "as §1"}, "Anamorsin (Homo sapiens) [9]": {"target": "Anamorsin (Homo sapiens) (UniProt Q6FI81)", "experiment": "Inhibition of CIAPIN1 in human KMS11 cells assessed as induction of protein aggregation at 100 nM incubated for 1 hr by immunoblot analysis", "assay_type": "cell-based"}, "Anamorsin (Homo sapiens) [10]": {"target": "Anamorsin (Homo sapiens) (UniProt Q6FI81)", "experiment": "Inhibition of CIAPIN1 in human KMS11 cells assessed as induction of high molecular weight complex formation at 100 nM incubated for 6 hrs by immunoblot analysis", "assay_type": "cell-based"}, "[11]": {"target": "T1, Ubiquitin carboxyl-terminal hydrolase 28 (Homo sapiens)", "experiment": "Inhibition of USP28 in human HeLa cell extracts assessed as inhibition of HA-Ub-C2Br probe labeling at 1 to 100 uM incubated for 30 mins by immunoblot analysis", "assay_type": "cell-free"}, "Anamorsin (Homo sapiens) [12]": {"target": "Anamorsin (Homo sapiens) (UniProt Q6FI81)", "experiment": "Inhibition of recombinant purified CIAPIN1 (unknown origin) assessed as increase in high molecular weight CIAPIN1 complexes at 1 to 10 molar equivalent 1 by SDS-PAGE and Coomassie Blue staining based method", "outline": "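Recombinant CIAPIN1 (1 mg/mL) incubated with DMSO (0.16%) or compound at 1x, 2x, 5x or 10x molar excess, 30 min at 4 °C. Resolved by SDS-PAGE with Coomassie staining.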"}, "KMS-11 [13]": {"test_system": "KMS-11", "experiment": "Cytotoxicity in human KMS11 cells assessed as reduction in cell viability at 1 to 10 uM incubated for 16 hrs in presence of GSH by Alamar blue assay", "assay_type": "functional, cell-based", "outline": "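KMS11 seeded at 80,000/well, treated with 1 or 10 µM compound with or without 1 mM GSH for 16 h, 6 biological replicates. Alamar blue fluorescence read at 560/590 nm, normalised to DMSO control.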"}, "[14]": {"target": "Ubiquitin carboxyl-terminal hydrolase 14 (Homo sapiens) (UniProt P54578)", "sequence (P54578 whole entry)": "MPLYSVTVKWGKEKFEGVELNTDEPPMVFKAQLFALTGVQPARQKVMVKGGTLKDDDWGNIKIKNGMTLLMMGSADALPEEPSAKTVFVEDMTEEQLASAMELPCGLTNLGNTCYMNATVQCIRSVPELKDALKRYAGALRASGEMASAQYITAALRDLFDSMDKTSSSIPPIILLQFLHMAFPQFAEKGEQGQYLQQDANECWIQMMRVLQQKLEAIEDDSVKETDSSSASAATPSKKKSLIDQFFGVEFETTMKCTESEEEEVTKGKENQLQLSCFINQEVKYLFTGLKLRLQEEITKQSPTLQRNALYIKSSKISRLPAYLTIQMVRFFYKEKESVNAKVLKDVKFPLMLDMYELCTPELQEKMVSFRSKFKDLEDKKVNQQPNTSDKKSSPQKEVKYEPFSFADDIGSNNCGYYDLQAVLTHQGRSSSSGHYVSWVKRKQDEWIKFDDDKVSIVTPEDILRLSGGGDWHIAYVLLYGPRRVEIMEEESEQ", "experiment": "Covalent binding affinity to USP14 in human U2OS cells at 20 uM using probe-1 by ABPP analysis", "assay_type": "cell-based", "outline": "as §1"}, "Anamorsin (Homo sapiens) [15]": {"target": "Anamorsin (Homo sapiens) (UniProt Q6FI81)", "experiment": "Inhibition of CIAPIN1 in human KMS11 crude cell extracts assessed as induction of formation of high molecular weight complexes with CIAPIN1 at 20 uM incubated for 2 hrs in presence of GSH by immunoblot analysis"}, "U2OS": {"test_system": "U2OS", "experiment": "Cytotoxicity in human U2OS cells assessed as reduction in cell viability incubated for 72 hrs Cell-titer Glo reagent based assay", "assay_type": "functional", "outline": "as §2"}, "Anamorsin (Homo sapiens) [16]": {"target": "Anamorsin (Homo sapiens) (UniProt Q6FI81)", "experiment": "Inhibition of recombinant purified CIAPIN1 (unknown origin) assessed as disruption of intra-chain disulfide bond in unmodified peptide containing Cys249"}, "Anamorsin (Homo sapiens) [17]": {"target": "Anamorsin (Homo sapiens) (UniProt Q6FI81)", "experiment": "Inhibition of CIAPIN1 in human KMS11 crude cell extracts assessed as induction of formation of high molecular weight complexes with CIAPIN1 at 20 uM incubated for 2 hrs by immunoblot analysis"}, "Anamorsin (Homo sapiens) [18]": {"target": "Anamorsin (Homo sapiens) (UniProt Q6FI81)", "experiment": "Inhibition of CIAPIN1 in human KMS11 cells assessed as deletion of depletion of stable CIAPIN1 levels at 100 nM incubated for 6 hrs by immunoblot analysis", "assay_type": "cell-based"}, "HeLa [19]": {"test_system": "HeLa", "experiment": "Inhibition of deubiquitinase in human HeLa cell extracts assessed as induction of accumulation of high molecular weight mTOR proteins at 1 uM incubated for 2 hrs by immunoblot analysis", "assay_type": "cell-free"}},
  "note": "The source made the active and inactive calls. The rule behind the calls is not given here.",
  "data": [
    {"smiles": "C=CC(=O)N1CC/C(=C\\c2ccc(F)c([N+](=O)[O-])c2)C(=O)/C(=C/c2ccc(F)c([N+](=O)[O-])c2)C1", "values": [
      {"measurement": "inhibition", "setting": "Anamorsin (Homo sapiens) [1]", "result": "Active"},
      {"measurement": "Activity", "setting": "Anamorsin (Homo sapiens) [2]", "result": "Active"},
      {"measurement": "inhibition", "setting": "Anamorsin (Homo sapiens) [3]", "result": "Active"},
      {"measurement": "inhibition", "setting": "HeLa [4]", "result": "Active"},
      {"measurement": "Activity", "setting": "[5]", "result": "inactive"},
      {"measurement": "EC50", "setting": "KMS-11 [6]", "result": 0.043, "unit": "µM"},
      {"measurement": "inhibition", "setting": "Anamorsin (Homo sapiens) [7]", "result": "Active"},
      {"measurement": "Activity", "setting": "[8]", "result": "inactive"},
      {"measurement": "inhibition", "setting": "Anamorsin (Homo sapiens) [9]", "result": "Active"},
      {"measurement": "inhibition", "setting": "Anamorsin (Homo sapiens) [10]", "result": "Active"},
      {"measurement": "inhibition", "setting": "[11]", "result": "Active"},
      {"measurement": "inhibition", "setting": "Anamorsin (Homo sapiens) [12]", "result": "Active"},
      {"measurement": "Activity", "setting": "KMS-11 [13]", "result": "inactive"},
      {"measurement": "Activity", "setting": "[14]", "result": "inactive"},
      {"measurement": "inhibition", "setting": "Anamorsin (Homo sapiens) [15]", "result": "inactive"},
      {"measurement": "EC50", "setting": "U2OS", "result": 0.098, "unit": "µM"},
      {"measurement": "inhibition", "setting": "Anamorsin (Homo sapiens) [16]", "result": "Active"},
      {"measurement": "inhibition", "setting": "Anamorsin (Homo sapiens) [17]", "result": "Active"},
      {"measurement": "inhibition", "setting": "Anamorsin (Homo sapiens) [18]", "result": "Active"}
    ]},
    {"smiles": "COc1cc(/C=C/C(=O)CC(=O)/C=C/c2ccc(O)c(OC)c2)ccc1O", "values": [
      {"measurement": "inhibition", "setting": "HeLa [19]", "result": "Active"}
    ]},
    {"smiles": "C#CCC(=O)N1CC/C(=C\\c2ccc(F)c([N+](=O)[O-])c2)C(=O)/C(=C/c2ccc(F)c([N+](=O)[O-])c2)C1", "values": [
      {"measurement": "EC50", "setting": "KMS-11 [6]", "result": 0.046, "unit": "µM"},
      {"measurement": "EC50", "setting": "U2OS", "result": 0.081, "unit": "µM"}
    ]}
  ]
}
